Test results published in PMC6072216 (MedChemComm, 2017).

Columns and labels:
[1] = tested on: MDA-MB-231 breast cancer cells; assay: MTS cell proliferation/viability assay, MDA-MB-231; format: cell-based, Human; settings: for antiproliferative activity (in words): MDA-MB-231, 50 μM, 48 hours, MTS
In short: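 MDA-MB-231 cells cultured in DMEM with 10% FBS and 1% penicillin/streptomycin at 37 °C, 5% CO2; seeded at 7 × 10^3 per well. Serum removed after 24 h, then test compound at 1–50 μM in DMSO (max 0.1%) for 48 h, with a solvent-only control. MTS reagent 4 h at 37 °C, OD 550 nm. Blank-subtracted values normalised to DMSO (100%); triplicates; IC50 by nonlinear regression.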

[2] = tested on: MCF-7 breast cancer cells; assay: MTS cell proliferation assay, MCF-7; format: cell-based, human; settings: MCF-7, highest concentration tested 50 μM, 48 h
In short: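 MCF-7 cells seeded at 7 × 10^3 per well; serum withdrawn after 24 h, then exposed 48 h to test compound at 10–50 μM in DMSO (max 0.1%), with a solvent-only control. MTS reagent added; absorbance read at 550 nm after 4 h at 37 °C. Blank-subtracted values normalised to DMSO control (100%); triplicates.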

VERO cells = assay: Cytotoxicity against GFP-expressing VERO cells; format: cell-based, African Green Monkey; settings: 50 μg mL^–1 (158 μM for 2c, 139 μM for 3), 4 days
MDA-MB-231 cells = assay: Annexin V-FITC/PI apoptosis assay by flow cytometry; format: cell-based, Human; settings: 48 hours
In short: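 MDA-MB-231 cells seeded at 1 × 10^5 per well in 6-well plates; 24 h after serum removal, exposed to test compound (20–40 μM) for 48 h against a 0.1% DMSO control. Trypsinised, washed in cold PBS, stained with Annexin V-FITC and PI (50 μg mL–1) in binding buffer for 20 min in the dark at 0 °C. Flow cytometry gated viable, early-apoptotic, late-apoptotic and necrotic fractions. 3 independent experiments; one-way ANOVA with Fisher's PLSD.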

[3] = tested on: leukaemia, colon, renal and melanoma cancer cell lines; assay: NCI anti-cancer screen, summary over cell line groups; format: cell-based; settings: read-out: IC50 values

For `C[C@]1(NC(=O)CCl)C2CC[C@@]3(C)N=C(CCl)C1CC3C2` (stereo partly drawn) [Compound 2c, Exo-11-chloroacetamido-4,endo-11-dimethyl-2-chloromethyl-3-azatricyclo[5.3.1.0^4,9]undec-2-ene], the MDA-MB-231 cell viability ([1]; at 20 μM) was 90 % of control, the “antiproliferative activity (in words)” value [2] was “no antiproliferative activities” and the “reduction of VERO cell viability” value (VERO cells) was 84 % of control. The “increase of population of cells in early apoptosis” value (MDA-MB-231 cells; 20 μM) was 21% and the “increase of population of cells in early apoptosis” value (MDA-MB-231 cells; 40 μM) was 31%.

In the case of `CC(=O)N[C@@]1(C)C2CC[C@@]3(C)N=C(CCl)C1CC3C2` (stereo partly drawn) [Compound 8, Exo-11-acetamido-4,endo-11-dimethyl-2-chloromethyl-3-azatricyclo[5.3.1.0^4,9]undec-2-ene], the “antiproliferative activity (in words)” value [1] is reported as “lack of activity”.

With `COC(=O)C[C@H]1C(=O)C=C2C3CC4CC(CC[C@@]4(C)N21)[C@]3(C)NC(C)=O` (stereo partly drawn) [Compound 10, Methyl(E)-[exo-11-acetylamino-9α,endo-11-dimethyl-2-oxo-1,2,4,5,5α,6,7,8,9,9α-decahydro-4,7-methanopyrrolo[1,2-a]-quinolin-1-ylidane]ethanoate] the “antiproliferative activity (in words)” value [1] was “lack of activity”.

For `CC(=O)N[C@@]1(C)C2CC[C@@]3(C)N[C@@H](CCl)C1CC3C2` (stereo partly drawn) [Compound 9, Exo-11-acetamido-4,endo-11-dimethyl-2-chloromethyl-3-azatricyclo[5.3.1.0^4,9]undecane], the “antiproliferative activity (in words)” value [1] was “lack of activity”.

For `COC(=O)/C=C1\C(=O)C=C2C3CC4CC(CCC4(C)N21)C3(C)NC(C)=O` (stereo not shown) [Compound 3], the “reduction of VERO cell viability” value (VERO cells) was 77 % of control and the IC50 [3] was less than 10 µM.
